Laboratory results reported in paper PMC7821153 (Chemical Biology & Drug Design, 2020).

Tests used:
Type in all cases: cell-based
[1] = test system: HIV-1 NNRTI-resistant mutant K103N/P225H; assay: Single-round infectivity assay, K103N/P225H; settings: Human immunodeficiency virus 1, read-out: EC50 K103N/P225H
How it was run: (§1)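 Single-round infection with the HIV-1-based vector pNLNgoMIVR-ΔENV.LUC (Env-deleted, luciferase-carrying) bearing the indicated RT mutation(s), used to derive EC50. The mutant vectors are previously described constructs.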

[2] = test system: HIV-1 RT-resistant mutant M184V; assay: Single-round infectivity assay, M184V; settings: read-out: EC50 M184V; single-round infection, n = 3
How it was run: as §1

[3] = test system: HIV-1 NNRTI-resistant mutant G190S; assay: Single-round infectivity assay, G190S; settings: read-out: EC50 G190S; single-round infection, n = 3
How it was run: as §1

[4] = test system: HIV-1 NNRTI-resistant mutant G190A; assay: Single-round infectivity assay, G190A; settings: read-out: EC50 G190A; single-round infection, n = 3
How it was run: as §1

[5] = test system: WT HIV-1; assay: Single-round infectivity assay, WT RT vector
How it was run: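 Single-round infection with an HIV-1-based vector (pNLNgoMIVR-ΔENV.LUC, Env-deleted, luciferase-carrying) with wild-type RT, used to derive EC50. Therapeutic index is calculated from CC50 (ATP-dependent luminescence assay) and wild-type EC50. Three independent experiments (n = 3), with standard deviations.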

[6] = Cellular cytotoxicity, ATP-dependent luminescence assay
How it was run: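 Cytotoxicity measured by ATP-dependent luminescence, with CC50 derived. Values are from three independent experiments (n = 3), and standard deviations are reported.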

[7] = test system: HIV-1 NNRTI-resistant mutant P236L; assay: Single-round infectivity assay, P236L; settings: read-out: EC50 P236L; single-round infection, n = 3
How it was run: as §1

[8] = test system: HIV-1 RT-resistant mutant K101E; assay: Single-round infectivity assay, K101E; settings: Human immunodeficiency virus 1, read-out: EC50 K101E
How it was run: as §1

[9] = test system: HIV-1 NNRTI-resistant mutant E138K; assay: Single-round infectivity assay, E138K; settings: Human immunodeficiency virus 1, read-out: EC50 E138K
How it was run: as §1

[10] = test system: HIV-1 NNRTI-resistant mutant L100I/K103N; assay: Single-round infectivity assay, L100I/K103N; settings: Human immunodeficiency virus 1, read-out: EC50 L100I/K103N
How it was run: as §1

[11] = test system: HIV-1 RT-resistant mutant K101E/M184V; assay: Single-round infectivity assay, K101E/M184V; settings: read-out: EC50 K101E/M184V; single-round infection, n = 3
How it was run: as §1

[12] = test system: HIV-1 NNRTI-resistant mutant Y188L; assay: Single-round infectivity assay, Y188L; settings: Human immunodeficiency virus 1, read-out: EC50 Y188L
How it was run: as §1

[13] = test system: HIV-1 NNRTI-resistant mutant V106A/G190A/F227L; assay: Single-round infectivity assay, V106A/G190A/F227L; settings: Human immunodeficiency virus 1, read-out: EC50 V106A/G190A/F227L
How it was run: as §1

[14] = test system: HIV-1 RT-resistant mutant E40K; assay: Single-round infectivity assay, E40K; settings: read-out: EC50 E40K; single-round infection, n = 3
How it was run: as §1

[15] = test system: HIV-1 RT-resistant mutant K101E/M184I; assay: Single-round infectivity assay, K101E/M184I; settings: read-out: EC50 K101E/M184I; single-round infection, n = 3
How it was run: as §1

[16] = test system: HIV-1 NNRTI-resistant mutant L100I; assay: Single-round infectivity assay, L100I; settings: Human immunodeficiency virus 1, read-out: EC50 L100I
How it was run: as §1

[17] = test system: HIV-1 NNRTI-resistant mutant H221Y; assay: Single-round infectivity assay, H221Y; settings: Human immunodeficiency virus 1, read-out: EC50 H221Y
How it was run: as §1

[18] = test system: HIV-1 NNRTI-resistant mutant Y181C; assay: Single-round infectivity assay, Y181C; settings: Human immunodeficiency virus 1, read-out: EC50 Y181C
How it was run: as §1

[19] = test system: HIV-1 NNRTI-resistant mutant K103N/Y181C; assay: Single-round infectivity assay, K103N/Y181C; settings: Human immunodeficiency virus 1, read-out: EC50 K103N/Y181C
How it was run: as §1

[20] = test system: HIV-1 RT-resistant mutant D67E; assay: Single-round infectivity assay, D67E; settings: read-out: EC50 D67E; single-round infection, n = 3
How it was run: as §1

[21] = test system: HIV-1 DOR-resistant mutant L234I; assay: Single-round infectivity assay, L234I; settings: read-out: EC50 L234I; single-round infection, n = 3
How it was run: as §1

[22] = test system: HIV-1 NNRTI-resistant mutant M230L; assay: Single-round infectivity assay, M230L; settings: Human immunodeficiency virus 1, read-out: EC50 M230L
How it was run: as §1

[23] = test system: HIV-1 NNRTI-resistant mutant K103N; assay: Single-round infectivity assay, K103N; settings: Human immunodeficiency virus 1, read-out: EC50 K103N
How it was run: as §1

Structure (SMILES): Cc1cc(/C=C/C#N)cc(C)c1-n1cnc2cnc(Nc3ccc4cc(C#N)ccc4c3)nc21 [Compound 10, (E)‐6‐((9‐(4‐(2‐cyanovinyl)‐2,6‐dimethylphenyl)‐9H‐purin‐2‐yl)amino)‐2‐naphthonitrile]
- EC50 [1]: 103 ± 8.1 nM
- EC50 [2]: 3.1 ± 0.4 nM
- EC50 [3]: 2.1 ± 0.1 nM
- EC50 [4]: 1.6 ± 0.3 nM
- EC50 ([5]; Human immunodeficiency virus 1, read-out: EC50 WT): 2.3 ± 0.2 nM
- TI (therapeutic index) ([5]; calculated from CC50 and WT EC50): 4,696
- CC50 [6]: 10800 ± 1200 nM
- EC50 [7]: 1.6 ± 0.1 nM
- EC50 [8]: 13.4 ± 1 nM
- EC50 [9]: 32.7 ± 4.4 nM
- EC50 [10]: 386 ± 19.9 nM
- EC50 [11]: 4.7 ± 0.8 nM
- EC50 [12]: 180 ± 14.7 nM
- EC50 [13]: 7 ± 0.5 nM
- EC50 [14]: 4.2 ± 0.7 nM
- EC50 [15]: 14 ± 0.1 nM
- EC50 [16]: 24.2 ± 6.1 nM
- EC50 [17]: 3.4 ± 0.3 nM
- EC50 [18]: 47.7 ± 7.8 nM
- EC50 [19]: 468 ± 88.8 nM
- EC50 [20]: 10 ± 1.9 nM
- EC50 [21]: 2.3 ± 0.2 nM
- EC50 [22]: 33.8 ± 2.7 nM
- EC50 [23]: 24.5 ± 4.9 nM
